KCNQ1 inh – inhibitors of human KCNQ1 potassium channel | P51787 | CHO-K1 KCNQ1, FluxOR thallium flux fluorescence; hits give high values | B-score at 10 µM | hit rate 1.3% among 310,000 | AID 2642;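 active = compounds whose thallium flux B-score, printed positive for inhibition, exceeds three library SD while starting fluorescence stays within three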;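 note: channel opened by potassium depolarization with thallium stimulus after 20 min compound exposure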
KCNK3 block – human KCNK3 channel inhibition, primary screen. CHO-KCNK3 thallium flux, FluxOR fluorescence; hits give low values. B-score at 10 µM. hit rate 0.84% among 340,000. AID 602410;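 active = B-score under library mean minus 4 SD, starting fluorescence ratio at most library mean plus 5 SD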;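 note: more negative B-score means stronger inhibition of thallium flux through KCNK3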
KCNK9 inh – blocks the human KCNK9 two-pore domain potassium channel; HEK293 KCNK9, FluxOR thallium flux fluorescence; hits give low values; B-score at 10 µM; hit rate 1.2% among 310,000; AID 488922;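 active = ratio B-score over 3 SD below the library mean, with starting fluorescence within 5 SD of its mean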;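 note: negative B-score means less thallium flux so channel inhibition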
Target sequence (Q9NPC2 whole entry, looked up, the tested form may be a part): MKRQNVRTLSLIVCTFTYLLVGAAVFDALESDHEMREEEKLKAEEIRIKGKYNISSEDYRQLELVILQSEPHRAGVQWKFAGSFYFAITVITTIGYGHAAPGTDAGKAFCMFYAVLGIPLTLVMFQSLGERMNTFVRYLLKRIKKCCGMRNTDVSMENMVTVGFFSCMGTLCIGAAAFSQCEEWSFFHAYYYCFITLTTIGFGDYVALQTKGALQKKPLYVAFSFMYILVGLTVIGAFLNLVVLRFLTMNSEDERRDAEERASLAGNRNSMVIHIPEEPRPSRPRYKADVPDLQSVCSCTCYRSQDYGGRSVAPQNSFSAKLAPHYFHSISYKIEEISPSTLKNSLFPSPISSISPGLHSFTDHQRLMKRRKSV
hERG rescue – hERG (human) protection from proarrhythmic block. CHO-hERG, FluxOR thallium flux, dofetilide IC70 present. activation (rescue from dofetilide block), less the hit threshold, % at 10 µM. hit rate 0.51% among 310,000. Q12809;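 active = activation above the mean of controls blocked by dofetilide plus 5 SD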;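 note: thallium influx through hERG after potassium depolarization seen as dye fluorescence rise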
KCNQ1 act – human KCNQ1 channel potentiation or activation. P51787. CHO-K1 KCNQ1, thallium flux FluxOR fluorescence; hits give high values. B-score at 10 µM. hit rate 0.35% among 310,000. AID 2648;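 active = fluorescence ratio B-score, a plate-corrected score, at least three library SD, with initial intensity B-score within 5 SD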
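Medium – assay buffer, equal DMSO in all wells · Material – CHO-K1 cell line with stable KCNQ1 potassium channel expression · Signal – kinetic FluxOR thallium fluorescence, 10-s 1-Hz baseline, 110-s post-stimulus read · Compound – single concentration per compound, DMSO matched to controls · Schedule – 37 °C overnight plating, 90-min dark dye load, 20-min compound pretreatment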
A number is an active result. The list is not random: actives were taken first. Their share in the collection is about 3.1%.

`O=C(COC(=O)c1ccc(O)cc1)Nc1cc(C(F)(F)F)ccc1Cl` gave KCNQ1 inh inactive, KCNK3 block inactive, KCNK9 inh inactive, hERG rescue inactive and KCNQ1 act inactive.
`CC(c1nc2ccccc2c(=O)[nH]1)N1CCCN(S(=O)(=O)c2ccc(F)cc2)CC1` (centres undefined) gave KCNK3 block inactive.
`C=CCn1c(O)c(N=NC(=S)Nc2cccc(C)c2)c2ccccc21` gave KCNQ1 inh inactive, KCNK3 block inactive, KCNK9 inh inactive, hERG rescue 19 and KCNQ1 act 40.
`CCOC(=O)c1cnc(-n2nc(C)cc2C)nc1NNc1cc(-c2ccccc2)nc(C)n1` gave KCNQ1 inh 6, KCNK9 inh inactive, hERG rescue inactive and KCNQ1 act inactive.
For CSCCNC(C)=O the results were KCNQ1 inh inactive, KCNK9 inh inactive, hERG rescue 5.5 and KCNQ1 act inactive.
Cc1ccc(-c2ccc(C(=O)O)[nH]2)cc1 was read as KCNQ1 inh inactive, KCNK3 block inactive, KCNK9 inh inactive, hERG rescue inactive and KCNQ1 act inactive.
For C[C@H](CO)N1C[C@H](C)[C@@H](CN(C)C(=O)Nc2ccc(C(F)(F)F)cc2)Oc2c(NC(=O)Nc3ccc4c(c3)OCO4)cccc2C1=O the results were KCNK3 block -9.
`O=C(NCCS(=O)(=O)N1CCN(c2ccccc2)CC1)C1CC1` gave KCNQ1 inh inactive, KCNK3 block inactive, KCNK9 inh inactive, hERG rescue inactive and KCNQ1 act inactive.
Screening O=C(Nc1nccs1)c1cc(-c2ccco2)nc2ccccc12 returned KCNQ1 inh inactive, KCNK3 block inactive, KCNK9 inh inactive, hERG rescue inactive and KCNQ1 act inactive.
Screening COc1nccnc1NS(=O)(=O)c1ccc(NC(=S)NC(=O)c2ccccc2F)cc1 returned KCNQ1 inh inactive, KCNK3 block inactive, KCNK9 inh inactive, hERG rescue inactive and KCNQ1 act 8.
For Cc1ccc(C2C(C#N)=C(N)OC3=C2C(=O)CC(C)(C)C3)s1 (centres undefined) the results were KCNQ1 inh inactive, KCNK3 block inactive, KCNK9 inh inactive, hERG rescue inactive and KCNQ1 act 9.
CC(C)C(C)NC(=O)CN1C(=O)NC2(CCc3ccccc32)C1=O (centres undefined) was read as KCNQ1 inh inactive, KCNK3 block inactive, KCNK9 inh inactive, hERG rescue inactive and KCNQ1 act inactive.
`Cn1c(SCC(=O)N2CCOCC2)nc2cccnc21` gave KCNQ1 inh inactive, KCNK3 block inactive, KCNK9 inh inactive, hERG rescue 4.8 and KCNQ1 act inactive.
For O=C(CSc1ccccc1F)NCC(c1cccs1)N1CCOCC1 (centres undefined) the results were KCNK3 block inactive.
CC(CCc1ccccc1)NC(=O)COC(=O)c1cc(NS(=O)(=O)c2ccc(Cl)c([N+](=O)[O-])c2)ccc1O (centres undefined) was read as KCNQ1 inh 6, KCNK3 block inactive, KCNK9 inh inactive, hERG rescue inactive and KCNQ1 act inactive.
Screening CCc1ccc2c(c1)c(N=NC1=NC(=O)CS1)c(O)n2CC returned KCNQ1 inh inactive, KCNK3 block inactive, KCNK9 inh inactive, hERG rescue 7.7 and KCNQ1 act 16.
Cc1ccc(-c2nc(CN(CC3CCC3)CC3CCCO3)c(C)o2)s1 (centres undefined) was read as KCNQ1 inh inactive, KCNK3 block inactive, KCNK9 inh -7.1, hERG rescue inactive and KCNQ1 act inactive.
`C/C(=N\NC(=O)c1ccc(-c2ccccc2)cc1)C1C(=O)c2ccccc2C1=O` gave KCNQ1 inh 7, KCNK3 block inactive, KCNK9 inh inactive, hERG rescue inactive and KCNQ1 act inactive.
Screening Cn1c(C(=O)NCc2cccs2)cc2c(=O)n(C)c3ccccc3c21 returned KCNQ1 inh inactive, KCNK3 block inactive, KCNK9 inh inactive, hERG rescue inactive and KCNQ1 act inactive.
COc1cc(C)c(NC(=O)C(=S)N2CCCC2)cc1C was read as KCNQ1 inh inactive, KCNK3 block inactive, KCNK9 inh inactive, hERG rescue inactive and KCNQ1 act inactive.
`CCCC(C(=O)NC(C)(C)C)N(Cc1ccccc1Cl)C(=O)c1snc(C(N)=O)c1N` (centres undefined) gave KCNQ1 inh 7, KCNK3 block inactive, KCNK9 inh inactive, hERG rescue inactive and KCNQ1 act inactive.
For COc1ccc(C2(C)NC(=O)N(CC(=O)Nc3ccc(Br)cc3F)C2=O)cc1OC (centres undefined) the results were KCNQ1 inh inactive, KCNK3 block inactive, KCNK9 inh inactive, hERG rescue inactive and KCNQ1 act inactive.

Assay outcomes from PubChem.
